# Measurements published in ChEMBL document CHEMBL1629545, “A morpholino oligomer targeting highly conserved internal ribosome entry site sequence is able to inhibit multiple species of picornavirus” (Antimicrob Agents Chemother, 2008).
# Activity calls are given as the source filed them. The rule behind the calls is not given here.
# Key:
# SK-N-MC = assay: Cytotoxicity against human SK-N-MC cell at 10 uM after 24 hrs by MTS assay; assay type: cell-based
# HeLa [1] = assay: Cytotoxicity against human HeLa cells at 10 uM by MTS assay; assay type: cell-based
# Procedure, shortened: (§1)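 HeLa cells at ~80% confluence, uninfected, exposed to 1–100 μM PPMO or water (mock) in serum-free DMEM-F-12 (1:1) for 24 h. MTS reagent was added for 4 h and absorbance read at 492 nm. Viability was expressed as percent of water-treated cells (set to 100%), averaged over 12 wells.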
# HeLa [2] = assay: Cytotoxicity against human HeLa cells at 10 uM after 48 hrs by MTS assay; assay type: cell-based
# Procedure, shortened: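 Time-course viability: uninfected HeLa cells were kept in 10 μM PPMO in DMEM-F-12 and assayed at time points from 10 to 69 h after treatment began. Read-out was the MTS reagent for 4 h with absorbance at 492 nm. Results are given as percent of water-mock cells, each point the mean of 12 wells.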
# Poliovirus 1 = assay: Antiviral activity against Human poliovirus type 1 infected in Human HeLa cell assessed as inhibition of translation at 10 ug/ml by luciferase reporter gene assay; assay type: functional, organism-based
# Procedure, shortened: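 In-cell translation control: HeLa cells electroporated with 20 μg PV1-Luc replicon RNA were placed in medium with 10 μg/ml puromycin at 37°C in 5% CO2. Luciferase in lysates was read by luminometer at hourly time points after transfection. Two experiments were averaged.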
# HeLa [3] = assay: Cytotoxicity against human HeLa cells 10 uM after 24 hrs by MTS assay; assay type: cell-based; procedure, shortened: as §1
# Vero = assay: Cytotoxicity against African green monkey Vero cells at 10 uM after 24 hrs by MTS assay; assay type: cell-based; conditions: chlorocebus sabaeus
smiles,measurement,setting,value
Cc1cn([C@H]2CN(P(=O)(OC[C@@H]3CN(P(=O)(OC[C@@H]4CN(P(=O)(OC[C@@H]5CNC[C@H](n6ccc(N)nc6=O)O5)N(C)C)C[C@H](n5cnc6c(N)ncnc65)O4)N(C)C)C[C@H](n4ccc(N)nc4=O)O3)N(C)C)C[C@@H](COP(=O)(N(C)C)N3C[C@@H](COP(=O)(N(C)C)N4C[C@@H](COP(=O)(N(C)C)N5C[C@@H](COP(=O)(N(C)C)N6C[C@@H](COP(=O)(N(C)C)N7C[C@@H](COP(=O)(N(C)C)N8C[C@@H](COP(=O)(N(C)C)N9C[C@@H](COP(=O)(N(C)C)N%10C[C@@H](COP(=O)(N(C)C)N%11C[C@@H](COP(=O)(N(C)C)N%12C[C@@H](COP(=O)(N(C)C)N%13C[C@@H](COP(=O)(N(C)C)N%14C[C@@H](COP(=O)(N(C)C)N%15C[C@@H](COP(=O)(N(C)C)N%16C[C@@H](COP(=O)(N(C)C)N%17C[C@@H](COP(=O)(N(C)C)N%18C[C@@H](COP(=O)(N(C)C)N%19C[C@@H](COP(=O)(N(C)C)N%20C[C@@H](COP(=O)(N(C)C)N%21C[C@@H](COP(=O)(N(C)C)N%22C[C@@H](COP(=O)(N(C)C)N%23CCN(C(=O)CCNC(=O)CCCCCNC(=O)[C@H](CCCNC(=N)N)NC(=O)CCCCCNC(=O)[C@H](CCCNC(=N)N)NC(=O)[C@H](CCCNC(=N)N)NC(=O)CCCCCNC(=O)[C@H](CCCNC(=N)N)NC(=O)[C@H](CCCNC(=N)N)NC(=O)CCCCCNC(=O)[C@H](CCCNC(=N)N)NC(=O)[C@H](CCCNC(=N)N)NC(=O)CCCCCNC(=O)[C@@H](N)CCCNC(=N)N)CC%23)O[C@@H](n%23ccc(N)nc%23=O)C%22)O[C@@H](n%22cnc%23c(N)ncnc%23%22)C%21)O[C@@H](n%21cnc%22c(N)ncnc%22%21)C%20)O[C@@H](n%20ccc(N)nc%20=O)C%19)O[C@@H](n%19cnc%20c(=O)[nH]c(N)nc%20%19)C%18)O[C@@H](n%18ccc(N)nc%18=O)C%17)O[C@@H](n%17cnc%18c(N)ncnc%18%17)C%16)O[C@@H](n%16cnc%17c(=O)[nH]c(N)nc%17%16)C%15)O[C@@H](n%15ccc(N)nc%15=O)C%14)O[C@@H](n%14ccc(N)nc%14=O)C%13)O[C@@H](n%13cc(C)c(=O)[nH]c%13=O)C%12)O[C@@H](n%12cnc%13c(=O)[nH]c(N)nc%13%12)C%11)O[C@@H](n%11cnc%12c(=O)[nH]c(N)nc%12%11)C%10)O[C@@H](n%10cnc%11c(N)ncnc%11%10)C9)O[C@@H](n9ccc(N)nc9=O)C8)O[C@@H](n8ccc(N)nc8=O)C7)O[C@@H](n7cnc8c(N)ncnc87)C6)O[C@@H](n6ccc(N)nc6=O)C5)O[C@@H](n5ccc(N)nc5=O)C4)O[C@@H](n4cnc5c(=O)[nH]c(N)nc54)C3)O2)c(=O)[nH]c1=O (stereo partly specified),Activity,SK-N-MC,Non-toxic
same,Activity,HeLa [1],Non-toxic
same,Activity,HeLa [2],Toxic
same,Activity,Poliovirus 1,inactive
same,Activity,HeLa [3],Toxic
same,Activity,Vero,Non-toxic
